Source: ChEMBL document CHEMBL3994579, “Synthesis and antibacterial activity of novel 3-O-descladinosylazithromycin derivatives” (2017)
Converted amounts (≈) assume the structure as drawn.

Assays:
Format in all cases: functional
Bacillus subtilis = test: Antibacterial activity against erythromycin/penicillin-susceptible Bacillus subtilis ATCC 9372 by broth microdilution method
Procedure, shortened: (§1)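 MICs were determined in vitro by broth microdilution following the NCCL-recommended method. Azithromycin and clarithromycin were run alongside as reference antibiotics on the same strain panel.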

Streptococcus pneumoniae [1] = test: Antibacterial activity against erythromycin-resistant Streptococcus pneumoniae B1 expressing ermB gene by broth microdilution method
Procedure, shortened: (§2)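 Broth microdilution per NCCL recommendation, read as minimal inhibitory concentration, run alongside azithromycin and clarithromycin references. Strains: S. pneumoniae B1 (erythromycin-resistant, ermB), A22072 (erythromycin-resistant, mefA), AB11 (erythromycin-resistant, erm and mef); S. aureus ATCC29213 ([…]); S. epidermidis clinical isolate (penicillin-resistant, not characterized).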

Streptococcus pyogenes [2] = test: Antibacterial activity against erythromycin-susceptible Streptococcus pyogenes clinical isolate by broth microdilution method; procedure, shortened: as §1
Streptococcus pneumoniae [3] = test: Potency index, ratio of clarithromycin MIC to test compound MIC for erythromycin-resistant Streptococcus pneumoniae AB11 expressing ermB/mefA genes
Pseudomonas aeruginosa = test: Antibacterial activity against penicillin-susceptible Pseudomonas aeruginosa ATCC 27853 by broth microdilution method; procedure, shortened: as §1
Streptococcus pneumoniae [4] = test: Potency index, ratio of azithromycin MIC to test compound MIC for erythromycin-resistant Streptococcus pneumoniae AB11 expressing ermB/mefA genes
Staphylococcus aureus [5] = test: Antibacterial activity against erythromycin-susceptible Staphylococcus aureus ATCC 25923 by broth microdilution method; procedure, shortened: as §1
Streptococcus pneumoniae [6] = test: Antibacterial activity against erythromycin-resistant Streptococcus pneumoniae AB11 expressing ermB/mefA genes by broth microdilution method; procedure, shortened: as §2
Staphylococcus aureus [7] = test: Antibacterial activity against […] Staphylococcus aureus ATCC 29213 by broth microdilution method; procedure, shortened: as §2
Streptococcus pyogenes [8] = test: Antibacterial activity against erythromycin-resistant Streptococcus pyogenes R1 clinical isolate by broth microdilution method
[9] = test system: Staphylococcus epidermidis; test: Antibacterial activity against penicillin-resistant Staphylococcus epidermidis clinical isolate by broth microdilution method; procedure, shortened: as §2
Escherichia coli = test: Antibacterial activity against penicillin-susceptible Escherichia coli ATCC 25922 by broth microdilution method; procedure, shortened: as §1
Streptococcus pneumoniae [10] = test: Antibacterial activity against erythromycin-resistant Streptococcus pneumoniae A22072 expressing mefA gene by broth microdilution method; procedure, shortened: as §2

## CC[C@H]1OC(=O)[C@H](C)[C@@H](OC(=O)Nc2ccccc2C)[C@H](C)[C@@H](O[C@@H]2O[C@H](C)C[C@H](N(C)C)[C@H]2O)[C@](C)(O)C[C@@H](C)CN(C)[C@H](C)[C@H]2OC(=O)O[C@@]21C
Bacillus subtilis
  MIC: 2 µg/mL (≈ 2.67 µM)
Streptococcus pneumoniae [1]
  MIC: 32 µg/mL (≈ 42.7 µM)
Streptococcus pyogenes [2]
  MIC: 0.5 µg/mL (≈ 0.667 µM)
Streptococcus pneumoniae [3]
  Ratio: 128
Pseudomonas aeruginosa
  MIC: 64 µg/mL (≈ 85.3 µM)
Streptococcus pneumoniae [4]
  Ratio: 256
Staphylococcus aureus [5]
  MIC: 4 µg/mL (≈ 5.33 µM)
Streptococcus pneumoniae [6]
  MIC: 1 µg/mL (≈ 1.33 µM)
Staphylococcus aureus [7]
  MIC: 32 µg/mL (≈ 42.7 µM)
Streptococcus pyogenes [8]
  MIC: 32 µg/mL (≈ 42.7 µM)
[9]
  MIC: 4 µg/mL (≈ 5.33 µM)
Escherichia coli
  MIC: 64 µg/mL (≈ 85.3 µM)
Streptococcus pneumoniae [10]
  MIC: 4 µg/mL (≈ 5.33 µM)

## CC[C@H]1OC(=O)[C@H](C)[C@@H](OC(=O)Nc2ccc(F)cc2)[C@H](C)[C@@H](O[C@@H]2O[C@H](C)C[C@H](N(C)C)[C@H]2O)[C@](C)(O)C[C@@H](C)CN(C)[C@H](C)[C@H]2OC(=O)O[C@@]21C
Bacillus subtilis
  MIC: 16 µg/mL (≈ 21.2 µM)
Streptococcus pneumoniae [1]
  MIC: 32 µg/mL (≈ 42.4 µM)
Streptococcus pyogenes [2]
  MIC: 0.25 µg/mL (≈ 0.332 µM)
Pseudomonas aeruginosa
  MIC: 128 µg/mL (≈ 170 µM)
Staphylococcus aureus [5]
  MIC: 32 µg/mL (≈ 42.4 µM)
Streptococcus pneumoniae [6]
  MIC: 8 µg/mL (≈ 10.6 µM)
Staphylococcus aureus [7]
  MIC: 64 µg/mL (≈ 84.9 µM)
Streptococcus pyogenes [8]
  MIC: 64 µg/mL (≈ 84.9 µM)
[9]
  MIC: 64 µg/mL (≈ 84.9 µM)
Escherichia coli
  MIC: 128 µg/mL (≈ 170 µM)
Streptococcus pneumoniae [10]
  MIC: 2 µg/mL (≈ 2.65 µM)

## CC[C@H]1OC(=O)[C@H](C)[C@@H](OC(=O)Nc2cccc(OC)c2)[C@H](C)[C@@H](O[C@@H]2O[C@H](C)C[C@H](N(C)C)[C@H]2O)[C@](C)(O)C[C@@H](C)CN(C)[C@H](C)[C@H]2OC(=O)O[C@@]21C
Bacillus subtilis
  MIC: 16 µg/mL (≈ 20.9 µM)
Streptococcus pneumoniae [1]
  MIC: 64 µg/mL (≈ 83.6 µM)
Streptococcus pyogenes [2]
  MIC: 2 µg/mL (≈ 2.61 µM)
Pseudomonas aeruginosa
  MIC: 64 µg/mL (≈ 83.6 µM)
Staphylococcus aureus [5]
  MIC: 16 µg/mL (≈ 20.9 µM)
Streptococcus pneumoniae [6]
  MIC: 16 µg/mL (≈ 20.9 µM)
Staphylococcus aureus [7]
  MIC: 64 µg/mL (≈ 83.6 µM)
Streptococcus pyogenes [8]
  MIC: 64 µg/mL (≈ 83.6 µM)
[9]
  MIC: 32 µg/mL (≈ 41.8 µM)
Escherichia coli
  MIC: 64 µg/mL (≈ 83.6 µM)
Streptococcus pneumoniae [10]
  MIC: 16 µg/mL (≈ 20.9 µM)

## CC[C@H]1OC(=O)[C@H](C)[C@@H](O)[C@H](C)[C@@H](O[C@@H]2O[C@H](C)C[C@H](N(C)C)[C@H]2OC(=O)Nc2cccc(Cl)c2)[C@](C)(O)C[C@@H](C)CN(C)[C@H](C)[C@H]2OC(=O)O[C@@]21C
Bacillus subtilis
  MIC: 8 µg/mL (≈ 10.4 µM)
Streptococcus pneumoniae [1]
  MIC: 64 µg/mL (≈ 83.1 µM)
Streptococcus pyogenes [2]
  MIC: 1 µg/mL (≈ 1.3 µM)
Pseudomonas aeruginosa
  MIC: 64 µg/mL (≈ 83.1 µM)
Staphylococcus aureus [5]
  MIC: 16 µg/mL (≈ 20.8 µM)
Streptococcus pneumoniae [6]
  MIC: 32 µg/mL (≈ 41.5 µM)
Staphylococcus aureus [7]
  MIC: 128 µg/mL (≈ 166 µM)
Streptococcus pyogenes [8]
  MIC: 64 µg/mL (≈ 83.1 µM)
[9]
  MIC: 32 µg/mL (≈ 41.5 µM)
Escherichia coli
  MIC: 32 µg/mL (≈ 41.5 µM)
Streptococcus pneumoniae [10]
  MIC: 8 µg/mL (≈ 10.4 µM)

## CC[C@H]1OC(=O)[C@H](C)[C@@H](OC(=O)Nc2ccc(C(F)(F)F)cc2)[C@H](C)[C@@H](O[C@@H]2O[C@H](C)C[C@H](N(C)C)[C@H]2O)[C@](C)(O)C[C@@H](C)CN(C)[C@H](C)[C@H]2OC(=O)O[C@@]21C
Bacillus subtilis
  MIC: 32 µg/mL (≈ 39.8 µM)
Streptococcus pneumoniae [1]
  MIC: 32 µg/mL (≈ 39.8 µM)
Streptococcus pyogenes [2]
  MIC: 1 µg/mL (≈ 1.24 µM)
Pseudomonas aeruginosa
  MIC: 128 µg/mL (≈ 159 µM)
Staphylococcus aureus [5]
  MIC: 16 µg/mL (≈ 19.9 µM)
Streptococcus pneumoniae [6]
  MIC: 4 µg/mL (≈ 4.98 µM)
Staphylococcus aureus [7]
  MIC: 128 µg/mL (≈ 159 µM)
Streptococcus pyogenes [8]
  MIC: 64 µg/mL (≈ 79.6 µM)
[9]
  MIC: 0.25 µg/mL (≈ 0.311 µM)
Escherichia coli
  MIC: 128 µg/mL (≈ 159 µM)
Streptococcus pneumoniae [10]
  MIC: 4 µg/mL (≈ 4.98 µM)

## CC[C@H]1OC(=O)[C@H](C)[C@@H](OC(=O)Nc2ccccc2C)[C@H](C)[C@@H](O[C@@H]2O[C@H](C)C[C@H](N(C)C)[C@H]2OC(C)=O)[C@](C)(O)C[C@@H](C)CN(C)[C@H](C)[C@H]2OC(=O)O[C@@]21C
Bacillus subtilis
  MIC: 8 µg/mL (≈ 10.1 µM)
Streptococcus pneumoniae [1]
  MIC: 256 µg/mL (≈ 323 µM)
Streptococcus pyogenes [2]
  MIC: 1 µg/mL (≈ 1.26 µM)
Pseudomonas aeruginosa
  MIC: 64 µg/mL (≈ 80.8 µM)
Staphylococcus aureus [5]
  MIC: 16 µg/mL (≈ 20.2 µM)
Streptococcus pneumoniae [6]
  MIC: 16 µg/mL (≈ 20.2 µM)
Staphylococcus aureus [7]
  MIC: 64 µg/mL (≈ 80.8 µM)
Streptococcus pyogenes [8]
  MIC: 256 µg/mL (≈ 323 µM)
[9]
  MIC: 128 µg/mL (≈ 162 µM)
Escherichia coli
  MIC: 64 µg/mL (≈ 80.8 µM)
Streptococcus pneumoniae [10]
  MIC: 8 µg/mL (≈ 10.1 µM)

## CC[C@H]1OC(=O)[C@H](C)[C@@H](O[C@H]2C[C@@](C)(OC)[C@@H](O)[C@H](C)O2)[C@H](C)[C@@H](O[C@@H]2O[C@H](C)C[C@H](N(C)C)[C@H]2O)[C@](C)(OC)C[C@@H](C)C(=O)[C@H](C)[C@@H](O)[C@]1(C)O [CLARITHROMYCIN]
Bacillus subtilis
  MIC: 0.25 µg/mL (≈ 0.334 µM)
Streptococcus pneumoniae [1]
  MIC: 256 µg/mL (≈ 342 µM)
Streptococcus pyogenes [2]
  MIC: 0.03 µg/mL (≈ 0.0401 µM)
Pseudomonas aeruginosa
  MIC: 64 µg/mL (≈ 85.6 µM)
Staphylococcus aureus [5]
  MIC: 0.25 µg/mL (≈ 0.334 µM)
Streptococcus pneumoniae [6]
  MIC: 128 µg/mL (≈ 171 µM)
Staphylococcus aureus [7]
  MIC: 32 µg/mL (≈ 42.8 µM)
Streptococcus pyogenes [8]
  MIC: 256 µg/mL (≈ 342 µM)
[9]
  MIC: 0.25 µg/mL (≈ 0.334 µM)
Escherichia coli
  MIC: 32 µg/mL (≈ 42.8 µM)
Streptococcus pneumoniae [10]
  MIC: 2 µg/mL (≈ 2.67 µM)

## CC[C@H]1OC(=O)[C@H](C)[C@@H](OC(=O)N(C)c2ccccc2)[C@H](C)[C@@H](O[C@@H]2O[C@H](C)C[C@H](N(C)C)[C@H]2O)[C@](C)(O)C[C@@H](C)CN(C)[C@H](C)[C@H]2OC(=O)O[C@@]21C
Bacillus subtilis
  MIC: 4 µg/mL (≈ 5.33 µM)
Streptococcus pneumoniae [1]
  MIC: 64 µg/mL (≈ 85.3 µM)
Streptococcus pyogenes [2]
  MIC: 0.125 µg/mL (≈ 0.167 µM)
Pseudomonas aeruginosa
  MIC: 64 µg/mL (≈ 85.3 µM)
Staphylococcus aureus [5]
  MIC: 4 µg/mL (≈ 5.33 µM)
Streptococcus pneumoniae [6]
  MIC: 4 µg/mL (≈ 5.33 µM)
Staphylococcus aureus [7]
  MIC: 64 µg/mL (≈ 85.3 µM)
Streptococcus pyogenes [8]
  MIC: 64 µg/mL (≈ 85.3 µM)
[9]
  MIC: 8 µg/mL (≈ 10.7 µM)
Escherichia coli
  MIC: 64 µg/mL (≈ 85.3 µM)
Streptococcus pneumoniae [10]
  MIC: 2 µg/mL (≈ 2.67 µM)
